{
  "source": "the RNAGym collection of RNA variant scans (doi:10.1126/science.aae0568)",
  "parents": {"B1": {"name": "tRNA (parent)", "chain": "GUUCCGUUGGCGUAAUGGUAACGCGUCUCCCUCCUAAGGAGAAGACUGCGGGUUCGAGUCCCGUACGGAACG"}},
  "note": "Fewer inactive variants are shown than the library holds.",
  "data": [
    {"variants_of": "B1", "assay": "yeast fitness relative to wild type (ratio to wild type); higher = fitter; tRNA-Arg(CCU), competitive growth, 37 C, YPD", "procedure,_shortened": "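Variants of the tRNA-Arg(CCU) gene, chemically synthesised with a 3% per-site mutation rate at 69 sites, were placed at the native genomic locus in Saccharomyces cerevisiae. The pooled strains were competed in YPD at 37°C for 24 hours in six parallel replicates. Gene amplicons from the start population and from each end population were read by 100-nucleotide paired-end sequencing. Darwinian fitness relative to wild type came from changes in genotype frequencies; genotypes needed ≥ 100 starting reads, and estimates < 0.5 were set to 0.5.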", "values": [
      {"variant": "GUUCGGUUGGCGUAAUGGUGACGCGUCUCCCUCCUGAGGAGAAGACUGCGGGUUCGAGUCCCGUAAGGAACG", "note": "[C5G A20G A36G C66A]", "yeast fitness": "≤ 0.5"},
      {"variant": "GUUCGGUUGGCGUAAUGGUAGCGCGUCUCCCUACUAAGGAGAAGACUGCGGGUUCGAGUCCCGUACGCUACG", "note": "[C5G A21G C33A G68C A69U]", "yeast fitness": "≤ 0.5"},
      {"variant": "GUUCGGUUGGCGUGAUGGUAACGCGUCUCCCUCCUUAGGAGAAGACUGCGGGUUCGAGUCCCGUACGGAACG", "note": "[C5G A14G A36U]", "yeast fitness": 0.647},
      {"variant": "GUUCGGUUGGCGUAGUGGUAGCGCCUCUCCCUUCUAAGGAGAAGACUGCGGGUUCGAGUCCCGUACGAAACG", "note": "[C5G A15G A21G G25C C33U G68A]", "yeast fitness": "≤ 0.5"},
      {"variant": "GUUCGGUUGGCGUAUUGGUAACGCGUCUCAAUCCUAAGGAGAAGACUGCGGGUUCGAGUCCCGUAGGGAACG", "note": "[C5G A15U C30A C31A C66G]", "yeast fitness": "≤ 0.5"},
      {"variant": "GUUCGGUUGGCGUAUUGGUAACGCGUCUCCCUCCUAAGGAGAAGACUGCGGGUUCGAGUCUCGUACGGAACG", "note": "[C5G A15U C61U]", "yeast fitness": "≤ 0.5"},
      {"variant": "GUUCGGUUGGCGUAUUGGUAACGCGUCUCCCUCCUAAGGAGAAGACUGCAGGUUCGAGUCCCGUACGGUACG", "note": "[C5G A15U G50A A69U]", "yeast fitness": "≤ 0.5"},
      {"variant": "GUUCGGUUGGCGUAAUGGUAGCGCGUCUCCCUCCUAAGGAGAAAACUGCGGGUUCGACUCCCGUACGGAACG", "note": "[C5G A21G G44A G58C]", "yeast fitness": 0.616},
      {"variant": "GUUCGGUUGGCGUAUUGGUAACGCGUCUCCCUCCAAAGGAGAAGACUGCAGGUGCGAGUCCCGUACGGAACG", "note": "[C5G A15U U35A G50A U54G]", "yeast fitness": "≤ 0.5"},
      {"variant": "GUUCGGUUGGCGUAAUGGUCACGCGUCUCCCUCCUAAGGAGAAGACUACGGGUUCGAGUCCCGUACGGAACG", "note": "[C5G A20C G48A]", "yeast fitness": "≤ 0.5"},
      {"variant": "GUUCGGUUGGCGUUAUGAUAUCGCGUCUCCCUCCUAAGGAGGAGACUGCGGGUUCGAGUCCCGUACGAAACG", "note": "[C5G A14U G18A A21U A42G G68A]", "yeast fitness": 0.522},
      {"variant": "GUUCGGUUGGCGUUAUGGUAACGGGUCUCCCUCCUAAGGAGAAGACUGCGGGUUCGAGUCCCGUACGGAUCG", "note": "[C5G A14U C24G A70U]", "yeast fitness": "≤ 0.5"},
      {"variant": "GUUCGGUUGGCGUAAUGGUCACGCGUCCACCUCCUUAGGUGAAGACUGGGGGUUCGAGUCCCCUACGGAUCG", "note": "[C5G A20C U28C C29A A36U A40U C49G G63C A70U]", "yeast fitness": 0.579},
      {"variant": "GUUCGGUUGGCGUUAUGGUAACGCGUCUCACUCCUAAGGAGAAGACUGCGGGUUCGAGUCCAGUACGGAACG", "note": "[C5G A14U C30A C62A]", "yeast fitness": "≤ 0.5"},
      {"variant": "GUUCGGUUGGCGUGAUGGUAACGCGUCUCCCUCCUAAGGAGAAGACUGCGGGUUCGAGUCCCGUACGGAACG", "note": "[C5G A14G]", "yeast fitness": 0.999},
      {"variant": "GUUCGGUUGGCGUAAUGGUAGCGCGUCUCCCUCCUAAGGAAAAGACUGCGGGUUCGAGUCCCGUACAGAACG", "note": "[C5G A21G G41A G67A]", "yeast fitness": "≤ 0.5"},
      {"variant": "GUUCGGUUGGCGUGAUGGUAACGCGUCUCCCUCCUUAGGAGAAGACUGCGGGUUCGAGUCCCGUACAGAACG", "note": "[C5G A14G A36U G67A]", "yeast fitness": "≤ 0.5"},
      {"variant": "GUUCGGUUGGCGUAAUGGUGACGCGUCUCCCUCCUAAGGAGAAGACUGCGGGUUCGACUCCCGUACGGAACG", "note": "[C5G A20G G58C]", "yeast fitness": 0.648},
      {"variant": "GUUCGGUUGGCGUAAUGGUCACGUGUCUCCCUCCUAAGGAGAAGACUGCGGGUUUGAGUCCCGUACGGAACG", "note": "[C5G A20C C24U C55U]", "yeast fitness": "≤ 0.5"},
      {"variant": "GUUCGGUUGGCGUAAUGGUCACGCGUGUCCCUCCUAAGGAGAAGACUGUGGGAUCGAGUCCCGUACGGAACG", "note": "[C5G A20C C27G C49U U53A]", "yeast fitness": 0.568},
      {"variant": "GUUCGGUUGGCGUUAUGAUAUCGCGUCUCCCUCCUAAGGAGCAGACUCCGGGUUCGAGUCCCGUACGGAACG", "note": "[C5G A14U G18A A21U A42C G48C]", "yeast fitness": "≤ 0.5"},
      {"variant": "GUUCGGUUGGCGUUAUGGUAACGCGUCUCCCUCCUCAGGAGAAGACUGCGGGUUCGAGUCGAGUACGGCACG", "note": "[C5G A14U A36C C61G C62A A69C]", "yeast fitness": "≤ 0.5"},
      {"variant": "GUUCGGUUGGCGUAAUGGUAGCGCGUCUCCCCCCUAAGGAGAAGACUGCGGGUUCGAGUCCCGUACGGCACG", "note": "[C5G A21G U32C A69C]", "yeast fitness": "≤ 0.5"},
      {"variant": "GUUCGGUUGGCGUAAUGGUGACGCGUCUCCCUCCUCAGGAGGAGACUGCGGGUUCGAGUCCCGUACGGAACG", "note": "[C5G A20G A36C A42G]", "yeast fitness": "≤ 0.5"},
      {"variant": "GUUCGGUUGGCGUAAUGGUCACACGUCUCCCUCCUAAGGAGAAGACUGCGGGUACGAGUCCCGUACGGAACG", "note": "[C5G A20C G23A U54A]", "yeast fitness": "≤ 0.5"},
      {"variant": "GUUCGGUUGGCGUAGUGGUAGCGCCUCUCCCUUCUAAGGAGAAGACUGCGGGUUCGAGUCCCGUACGGAACG", "note": "[C5G A15G A21G G25C C33U]", "yeast fitness": "≤ 0.5"},
      {"variant": "GUUCGGUUGGCGUAUUGGUAACGCGUCUCCCUCCUAAGGAGAAGACUGUGGGUUCGUGUCACGUACGGAACG", "note": "[C5G A15U C49U A57U C61A]", "yeast fitness": 0.663},
      {"variant": "GUUCGGUUGGCGUAAUGGUGACGCGUCUCCCUCCUAAGGGGAAAAGUGCGGGUUCGAGUCCCGUACGGAACG", "note": "[C5G A20G A40G G44A C46G]", "yeast fitness": 0.517},
      {"variant": "GUUCGGUUGGCGUAAUGGUACCGCGUCUCCCUCCUAAGGAGAAGGCUGCGGGUUCGAGUCCCGUACGAAACG", "note": "[C5G A21C A45G G68A]", "yeast fitness": "≤ 0.5"},
      {"variant": "GUUCGGUUGGCGUAAUGGUAUCGCGUCUCCCUCCUAAGGAGAAGACUGCGGGUUCGAGUCCCGUACGGAACG", "note": "[C5G A21U]", "yeast fitness": 0.731},
      {"variant": "GUUCGGUUGGCGUAAUGGUUACGCGUCUCCCUCCUAAGGAGAAGACUGCGGGUUCGAGUCCCGUGCGGAACG", "note": "[C5G A20U A65G]", "yeast fitness": 0.65},
      {"variant": "GUUCGGUUGGCGUAAUGGUACCGCGUCUCCCCCCUAAGAAGAAGACUGCGGGUUCGUGCCCCGUACGGAACG", "note": "[C5G A21C U32C G39A A57U U59C]", "yeast fitness": "≤ 0.5"},
      {"variant": "GUUCGGUUGGCGUAGUGGUAACGCGUCUCCCUCCUAAGGAGAAGACUGCGGGUAGGAGUCCCGUACGGAACG", "note": "[C5G A15G U54A C55G]", "yeast fitness": "≤ 0.5"},
      {"variant": "GUUCGGUUGGCGUAAUGGUAGCGCGUCUCCCCCCUAAGGAGAAGACUGCGGGUUCGAGUCCCGUUCGAAACG", "note": "[C5G A21G U32C A65U G68A]", "yeast fitness": 0.507},
      {"variant": "GUUCGGUUGGCGUAAUGGUACCGCGUCUCCCUCCUAAGGAGAUGACUGCGGGUUCGAGUCCCGUACGGAGCG", "note": "[C5G A21C A43U A70G]", "yeast fitness": "≤ 0.5"},
      {"variant": "GUUCGGUUGGCGUAAUGGUAGCGCGCCUCCCUCCUAAGGAGAAGACUGAGGGUCCGAGUCCCGUGCGGAACG", "note": "[C5G A21G U26C C49A U54C A65G]", "yeast fitness": "≤ 0.5"},
      {"variant": "GUUCGGUUGGCGUCAUGGUAACGCGUCUCCCUCCUAACAAGACGACUGCGGGUUCGAGUGCCGUCCGGAACG", "note": "[C5G A14C G38C G39A A43C C60G A65C]", "yeast fitness": "≤ 0.5"},
      {"variant": "GUUCGGUUGGCGUAAUGGUGACGCGUCUCCCUCCUAAGGAGAAGACUGCGGGUUGGAGUCCCGUACGGAACG", "note": "[C5G A20G C55G]", "yeast fitness": 0.538}
    ]}
  ]
}
